ChEMBL document CHEMBL1127066, “Discovery and structure-activity relationship of a series of 1-carba-1-dethiacephems exhibiting activity against methicillin-resistant Staphylococcus aureus” (J Med Chem, 1993)
In brackets after ≈: the same amount, converted by molar mass.

What was measured:
Mus musculus = species: Mus musculus; test: In vitro plasma protein binding was evaluated using ICR mouse at 20 ug/mL; type: ADME
Method in brief: (§1)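 Binding was measured by ultrafiltration (Centrifree micropartition) in pooled plasma (ICR mouse, Sprague–Dawley rat, rhesus monkey or human) at a drug concentration of 20 μg/mL.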

Homo sapiens [1] = species: Homo sapiens; test: (§2) In vitro plasma protein binding was evaluated by using Human plasma at 20 ug/mL; type: ADME; method in brief: as §1
Rattus norvegicus [2] = species: Rattus norvegicus; test: (§3) In vitro plasma protein binding was evaluated using Sprauge-Dawley rat at 20 ug/mL; type: ADME; method in brief: as §1
Pseudomonas aeruginosa [3] = test: Antimicrobial activity against Pseudomonas PS18 strain; type: functional
Staphylococcus aureus [4] = test: In vitro antimicrobial activity against Staphylococcus aureus S13E strain; type: functional
Streptococcus pneumoniae = test: In vitro antimicrobial activity against Streptococcus pneumoniae PARK strain; type: functional
Staphylococcus aureus [5] = test: In vitro antimicrobial activity against Staphylococcus aureus X1.1 strain; type: functional
Staphylococcus aureus [6] = test: In vitro antimicrobial activity against Staphylococcus aureus X400 strain; type: functional
Escherichia coli = test: In vitro evaluation of antimicrobial activity against Escherichia coli EC14 strain; type: functional
Rhesus monkey = test: In vitro plasma protein binding was evaluated by using rhesus monkey at 20 ug/mL; type: ADME, Macaca mulatta; method in brief: as §1
Pseudomonas aeruginosa [7] = test: In vitro antimicrobial activity against Pseudomonas X239 strain; type: functional
[8] = test system: Staphylococcus epidermidis; test: In vitro antimicrobial activity against Staphylococcus epidermidis 270 strain; type: functional
Klebsiella = test: In vitro antimicrobial activity against Klebsiella X26 strain; type: functional
Haemophilus influenzae = test: In vitro antimicrobial activity against Haemophilus influenzae C.L. strain; type: functional
Enterobacter cloacae = test: In vitro evaluation of antimicrobial activity against Enterobacter cloacae EB5 strain; type: functional
[9] = test system: Staphylococcus epidermidis; test: In vitro antimicrobial activity against Staphylococcus epidermidis 222 strain; type: functional
Staphylococcus aureus [10] = test: Minimum inhibitory concentration against heteroresistant strain of Staphylococcus aureus 430 in the absence of NaCl; type: functional
[11] = Tested against penicillin binding protein 2a (PBP2a) enzyme.
Staphylococcus aureus [12] = test: Minimum inhibitory concentration against homoresistant strain of Staphylococcus aureus 447 in the absence of NaCl; type: functional
Staphylococcus aureus [13] = test: Minimum inhibitory concentration against sensitive strain of Staphylococcus aureus 446 in the absence of NaCl; type: functional
Staphylococcus aureus [14] = test: Minimum inhibitory concentration against methicillin-resistant Staphylococcus aureus 430 (MRSA) in vitro using trypticase soy broth (TSB); type: functional
Staphylococcus aureus [15] = test: Minimum inhibitory concentration against heteroresistant strain of Staphylococcus aureus 430 in 4% of NaCl; type: functional
Staphylococcus aureus [16] = test: Minimum inhibitory concentration against homoresistant strain of Staphylococcus aureus 447 in 4% of NaCl; type: functional
Staphylococcus aureus [17] = test: Minimum inhibitory concentration against methicillin-resistant Staphylococcus aureus 430 (MRSA) in vitro using trypticase soy broth (TSB) with 4% NaCl; type: functional
Staphylococcus aureus [18] = test: Minimum inhibitory concentration against sensitive strain of Staphylococcus aureus 446 in 4% of NaCl; type: functional
Staphylococcus aureus [19] = test: In vitro evaluation of antimicrobial activity against heteroresistant Staphylococcus aureus ST 430 strain in trypticase soy broth; type: functional
[20] = Percent urinary recovery (as total antibacterial activity) in monkeys dosed intravenously with 30 mg/kg; type: ADME, organism-based, Urine; set-up: dose 30 mg/kg, route intravenous; details: simiiformes, in vivo, iv
Method in brief: (§4)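 Male rhesus monkeys (n = 4) received 30 mg/kg iv in 0.9% saline. Cephalic-vein plasma was sampled over 8 h, and 0–24 h cumulative urine was collected in metabolism cages into 0.1 M sodium citrate, pH 6.5. Antibacterial activity was quantified by agar well diffusion bioassay against plasma- or citrate-based standard curves. Half-life was 0.693/β from the terminal phase, and urinary recovery was % of administered dose.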

Staphylococcus aureus [21] = test: In vitro evaluation of antimicrobial activity against heteroresistant Staphylococcus aureus ST 430 strain in trypticase soy broth with 4% sodium chloride; type: functional
[22] = Half-life determined in monkeys dosed intravenously with 30 mg/kg; type: ADME, organism-based; set-up: dose 30 mg/kg, route intravenous; details: simiiformes, in vivo, iv; method in brief: as §4
[23] = Maximum concentration determined in rats dosed intravenously with 20 mg/kg; type: ADME, organism-based; set-up: dose 20 mg/kg, route intravenous; details: rat, in vivo, iv
Method in brief: (§5)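 Male Sprague–Dawley rats (n = 4) were given 20 mg/kg iv in 0.9% saline through a jugular cannula, with serial plasma samples and cumulative urine collected over 6 h. Urine was collected into 0.1 M citrate, pH 6.5, and samples were stored at -70 °C. Drug was measured by agar well diffusion bioassay (E. coli ATCC4157 or M. luteus ATCC9241) against spiked standard curves. Half-life was 0.693/β from the terminal slope, and urinary recovery was % of dose.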

Rattus norvegicus [24] = test: Percent urinary recovery (as total antibacterial activity) in rats dosed intravenously with 20 mg/kg; type: ADME, organism-based, Urine; set-up: dose 20 mg/kg, route intravenous; details: in vivo, iv; method in brief: as §5
Staphylococcus aureus [25] = test: In vitro evaluation of antimicrobial activity against 31 strains of heteroresistant Staphylococcus aureus in trypticase soy broth with 4% sodium chloride; type: functional
[26] = Half-life determined in rats dosed intravenously with 20 mg/kg; type: ADME, organism-based; set-up: dose 20 mg/kg, route intravenous; details: rat, in vivo, iv; method in brief: as §5
[27] = Maximum concentration determined in monkeys dosed intravenously with 30 mg/kg; type: ADME, organism-based; set-up: dose 30 mg/kg, route intravenous; details: simiiformes, in vivo, iv; method in brief: as §4
Homo sapiens [28] = species: Homo sapiens; test: as §2; type: functional; method in brief: as §1
Rattus norvegicus [29] = species: Rattus norvegicus; test: as §3; type: functional; method in brief: as §1

Structure (SMILES)	Bound (Mus musculus) [%]	Bound (Homo sapiens [1]) [%]	Bound (Rattus norvegicus [2]) [%]	MIC (Pseudomonas aeruginosa [3]) [µg/mL]	MIC (Staphylococcus aureus [4]) [µg/mL]	MIC (Streptococcus pneumoniae) [ng/mL]	MIC (Staphylococcus aureus [5]) [µg/mL]	MIC (Staphylococcus aureus [6]) [µg/mL]	MIC (Escherichia coli) [µg/mL]	MIC (Pseudomonas aeruginosa [7]) [µg/mL]	MIC [8] [µg/mL]	MIC (Klebsiella) [µg/mL]	MIC (Haemophilus influenzae) [µg/mL]	MIC (Enterobacter cloacae) [µg/mL]	MIC [9] [µg/mL]	MIC (Staphylococcus aureus [10]) [µg/mL]	IC50 [11] [µg/mL]	MIC (Staphylococcus aureus [12]) [µg/mL]	MIC (Staphylococcus aureus [13]) [µg/mL]	MIC (Staphylococcus aureus [14]) [µg/mL]	further results
Nc1nc(/C(=N\OCCF)C(=O)N[C@@H]2C(=O)N3C(C(=O)[O-])=C(Sc4nncs4)CC[C@H]23)cs1.[Na+]	36.2	36	63.1	32	16	< 8	0.125	64	0.03	> 128	0.06	0.015	0.015	0.5	0.5	–	–	–	–	–	Bound (Rhesus monkey): 49.1%
Nc1nc(/C(=N\OCCF)C(=O)N[C@@H]2C(=O)N3C(C(=O)[O-])=C(Sc4nc5ccc([N+](=O)[O-])cc5s4)CC[C@H]23)cs1.[Na+]	96.9	> 99.2	98.3	64	2	< 8	0.06	2	0.25	> 128	0.5	0.06	0.03	1	0.5	1	0.85	1.9	0.25	0.5	MIC (Staphylococcus aureus [15]): 1 µg/mL; MIC (Staphylococcus aureus [16]): 1.9 µg/mL; MIC (Staphylococcus aureus [17]): 1 µg/mL; MIC (Staphylococcus aureus [18]): 0.25 µg/mL
COc1cccc(OC)c1C(=O)N[C@@H]1C(=O)N2[C@@H]1SC(C)(C)[C@@H]2C(=O)O [METHICILLIN]	–	–	–	> 128	8 (≈ 21 µM)	500 (≈ 1.31 µM)	2 (≈ 5.26 µM)	64 (≈ 168 µM)	> 128	> 128	4 (≈ 10.5 µM)	32 (≈ 84.1 µM)	4 (≈ 10.5 µM)	> 128	4 (≈ 10.5 µM)	8 (≈ 21 µM)	456 (≈ 1200 µM)	> 512	1 (≈ 2.63 µM)	8 (≈ 21 µM)	MIC (Staphylococcus aureus [15]): 256 µg/mL (≈ 673 µM); MIC (Staphylococcus aureus [16]): > 512 µg/mL; MIC (Staphylococcus aureus [17]): 256 µg/mL (≈ 673 µM); MIC (Staphylococcus aureus [18]): 1 µg/mL (≈ 2.63 µM)
CCOc1ccc2ccccc2c1C(=O)N[C@@H]1C(=O)N2[C@@H]1SC(C)(C)[C@@H]2C(=O)O [NAFCILLIN]	–	–	–	–	–	–	–	–	–	–	–	–	–	–	–	1 (≈ 2.41 µM)	200 (≈ 483 µM)	128 (≈ 309 µM)	0.25 (≈ 0.603 µM)	0.25 (≈ 0.603 µM)	MIC (Staphylococcus aureus [15]): 64 µg/mL (≈ 154 µM); MIC (Staphylococcus aureus [16]): 128 µg/mL (≈ 309 µM); MIC (Staphylococcus aureus [17]): 32 µg/mL (≈ 77.2 µM); MIC (Staphylococcus aureus [18]): 0.25 µg/mL (≈ 0.603 µM)
Nc1nc(/C(=N\OCCF)C(=O)N[C@@H]2C(=O)N3C(C(=O)[O-])=C(Sc4nc5cnccc5s4)CC[C@H]23)cs1.[Na+]	88.5	96.6	95	32	0.5	< 8	0.125	4	0.06	32	2	0.03	0.03	1	0.5	–	–	–	–	–	MIC (Staphylococcus aureus [19]): 0.5 µg/mL; Recovery [20]: 46.8%; MIC (Staphylococcus aureus [21]): 1 µg/mL; half-life [22]: 58.4 min; Cmax [23]: 56.7 µg/mL; Recovery (Rattus norvegicus [24]): 37.2%; MIC (Staphylococcus aureus [25]): 2.6 µg/mL; Bound (Rhesus monkey): 98.5%; half-life [26]: 35.1 min; Cmax [27]: 343 µg/mL
CO/N=C(\C(=O)N[C@@H]1C(=O)N2C(C(=O)O)=C(CSc3nc(=O)c(O)nn3C)CS[C@H]12)c1csc(N)n1 [CEFTRIAXONE]	–	–	–	–	–	–	–	–	–	–	–	–	–	–	–	–	–	–	–	–	Bound (Homo sapiens [28]): 94%; Bound (Rattus norvegicus [29]): 88.5%
